From PubChem
Hits are enriched below; roughly 4.3% of the tested compounds scored in any of these assays.
GalR3 antag: human GalR3 antagonism; hit rate 0.44% among 360,000; HEK293 GalR3-CNG cAMP membrane potential fluorescence; galR3 body fused to GalR1 C-terminus; O60755; inhibition, % at 3 µM;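 active = inhibition above the screen-wide average plus 3 SD, cut at about 13% in these data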;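 note: forskolin and galanin both at EC90 stimulate the cells; cAMP rise reported by CNG channel membrane potential dye signal; 0% = forskolin plus galanin with DMSO and 100% = forskolin alone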
Target sequence (O60755 1-299 limits assumed): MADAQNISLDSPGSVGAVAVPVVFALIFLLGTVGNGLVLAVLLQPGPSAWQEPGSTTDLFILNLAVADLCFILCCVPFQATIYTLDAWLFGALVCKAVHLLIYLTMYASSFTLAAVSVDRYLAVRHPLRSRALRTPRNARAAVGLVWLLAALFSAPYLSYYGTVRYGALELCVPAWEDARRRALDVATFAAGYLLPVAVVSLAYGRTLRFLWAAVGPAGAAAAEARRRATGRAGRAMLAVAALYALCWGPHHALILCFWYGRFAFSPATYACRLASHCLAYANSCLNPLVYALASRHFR
OX1R antag-1: OX1R (human) antagonism; OX1R-expressing cells, FRET antagonist read-out; O43613; hit rate 1.8% among 330,000; inhibition, % at 6.6 µM; in the data active = inhibition mostly above about 38%, no sharp cut-off; inactive = mostly below about 40%;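 note: 0% = agonist challenge alone and 100% = reference antagonist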
OX1R antag-2: antagonists of human orexin 1 receptor. inhibition, % at 5 µM. O43613. hit rate 0.43% among 330,000. CHO/OX1R cells, Fluo-8 calcium fluorescence, orexin A. AID 434989;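 active = inhibition above its plate's threshold, mean inhibition of all tested compounds on the plate plus 3 SD, cut at about 37% in these data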;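 note: 0% = orexin A challenge wells and 100% = SB-334867-A antagonist wells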
TAAR1 antag: human TAAR1 antagonism | Q96RJ0 | CHO RD-HGA16 TAAR1, Fluo-8 calcium fluorescence, antagonist | inhibition, % at 3 µM | hit rate 1.5% among 360,000 | AID 624466;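 active = inhibition above a per-plate cutoff, the mean inhibition of test compounds on that plate plus 3 SD, cut at about 49% in these data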;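 note: 0% = DMSO plus EC80 beta-PEA response and 100% = DMSO alone without agonist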
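Test system: RD-HGA16 CHO cells with stable hTAAR1 and Gα16 / Probe or stimulus: EC80 β-phenethylamine stimulus / Times: seeding 17-24 h prior, 75-min 37 °C, 30-min RT dye loading / Detection: Fluo-8 calcium-sensitive fluorescence / Read-out basis: % inhibition scaled between DMSO and EC80 PEA controls / Repeats: singlicate, one well per test compound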
CHO parental Ca: counter-screen: ATP calcium response change in parental CHO cells; hit rate 0.63% among 330,000; AID 463079; parental CHO-K1, ATP-induced calcium, Fluo-8 fluorescence; inhibition, % at 5.6 µM;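 active = inhibition above that plate's mean sample inhibition plus 3 SD, cut at about 26% in these data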;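 note: 0% = ATP-challenged DMSO wells and 100% = DMSO wells without ATP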
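Test system: parental CHO cells; detection: calcium-sensitive Fluo-8 fluorescence; evaluation: percent inhibition of calcium signal; also added: ATP as calcium-mobilizing challenge; repeats: one well per compound; control set: ATP-challenged DMSO wells low, unchallenged DMSO wells high; compound: single nominal dose of 5.6 µM per compound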
TAAR1 agonist: human TAAR1 agonism; hit rate 0.99% among 360,000; activation, % at 3 µM; AID 624467; CHO RD-HGA16 TAAR1, Fluo-8 calcium fluorescence; vehicle wells 0%, saturating PEA agonist 100%; Q96RJ0;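 active = activation above the mean activation of all test compounds in the run plus 3 SD, cut at about 38% in these data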
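Repeats: no replicates (n 1) | Material: CHO-derived RD-HGA16 cells with stable Gα16 and human TAAR1 | Technique: Kinetic Fluo-8 calcium fluorescence | Schedule: 17-24 h seeding, 75 min 37 °C dye, 30 min RT | Evaluation: % activation from peak over basal fluorescence ratio, DMSO-to-PEA scaled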
nonsel antag count: counter-screen for TAAR1 antagonists: nonselective antagonists | shares compounds with TAAR1 antag | counterscreen cell line, calcium fluorescence, antagonist mode | inhibition, % at 3 µM | hit rate 77% among 2,400; in the data active = inhibition above about 22%;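 note: CHO-Ga16 host cells stimulated with ATP at an EC80 level; 0% = agonist EC80 plus vehicle and 100% = vehicle without agonist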
TAAR1 ant conf: human TAAR1 antagonism, confirmed. shares compounds with TAAR1 antag. TAAR1-expressing cells, fluorescence antagonist read-out. inhibition, % at 3 µM. hit rate 40% among 2,400. AID 651785; in the data active = inhibition above about 49%;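 note: CHO-Ga16 host cells challenged with agonist PEA near its EC80; 0% = agonist at EC80 plus vehicle and 100% = vehicle with no agonist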
Ga16 nonsel ag: counter-screen for TAAR1 antagonists: nonselective Ga16 agonists; activation, % at 3 µM; AID 651953; shares compounds with TAAR1 antag; Ga16-expressing cells, calcium fluorescence, agonist counterscreen; hit rate 18% among 2,400; in the data active = activation above about 12%;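 note: 0% = vehicle wells and 100% = saturating stimulus response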
TAAR1 ag count: TAAR1 agonism, antagonist counter-screen; hTAAR1 cell line, fluorescence activation, agonist mode; activation, % at 3 µM; shares compounds with TAAR1 antag; hit rate 2% among 2,400; in the data active = activation above about 37%;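 note: CHO cells stably expressing TAAR1 with calcium dye readout; 0% = DMSO vehicle and 100% = full agonist response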
The depositor's hits bear a star; nt = not tested or not shown.

SMILES	GalR3 antag	OX1R antag-1	OX1R antag-2	TAAR1 antag	CHO parental Ca	TAAR1 agonist	nonsel antag count	TAAR1 ant conf	Ga16 nonsel ag	TAAR1 ag count
COC(=O)c1sccc1NC(=O)c1ccc(C)cc1	0	23	-32	-15	-14	7	nt	nt	nt	nt
C#CCN(C[C@H]1[C@H](OC(=O)NCc2ccc(OC)c(OC)c2)[C@H](OC(=O)NCc2ccc(OC)c(OC)c2)C[C@@H](C(=O)OC)[C@H]1C(=O)OC)S(=O)(=O)c1ccc(C)cc1	-5	nt	nt	58*	nt	11	27*	40	6	5
COc1ccc2c(c1)CC/C(=C\c1ccc(OC)c(Cn3cccn3)c1)C2=O	-7	34	-10	60*	-20	12	34*	51*	8	9
CC(=O)CSc1ccc(-c2nc3ccccc3[nH]2)cn1	-7	13	-19	13	-13	4	nt	nt	nt	nt
Cc1ccccc1-c1cc(C(=O)NCc2cccc(Br)c2)n(CC2CC(c3cccnc3)=NO2)n1 (stereo not drawn)	-5	14	11	69*	4	11	26*	38	7	9
COc1ccc(C(=O)N2N=C(c3ccc(NS(C)(=O)=O)cc3)CC2c2cccs2)cc1 (stereo not drawn)	-9	3	-20	59*	-5	16	30*	45	10	11
CCOC(=O)C1(C)CCCN(C(=O)c2cccc(C(F)(F)F)c2)C1 (stereo not drawn)	-6	nt	nt	-11	nt	0	nt	nt	nt	nt
O=C1ON=C(c2ccccc2)/C1=C/c1ccc(-c2ccccc2[N+](=O)[O-])o1	-2	22	6	57*	2	20	66*	63*	19*	18
CC1(C)CC(=O)C=C(Nc2ccc(O)cc2)C1	-7	nt	nt	-4	nt	2	nt	nt	nt	nt
Nc1ccc(C#Cc2ccc3c(=O)c4ccccc4oc3c2)cc1	-6	24	7	13	3	2	nt	nt	nt	nt
C/C(=N\Nc1cc(C)nc(-c2ccccc2O)n1)c1ccccc1O	2	36	-22	59*	-10	6	30*	43	7	3
CN(CC(=O)N1CC(=O)N(CCc2ccccc2)C(=O)C1)S(=O)(=O)c1cccc2nsnc12	-3	32	-12	6	-10	10	nt	nt	nt	nt
COc1ccc2[nH]c(=O)c(CNc3cc(C)ccc3C)cc2c1	2	39	-1	-26	-6	7	nt	nt	nt	nt
COc1ccc(NC(=O)c2cc(-c3ccc(OC)c(OC)c3)on2)cc1OC	-2	14	-17	-6	-11	6	nt	nt	nt	nt
CN1Cc2c(N3CCOCC3)nc3sc(C#N)c(N)c3c2CC1(C)C	-1	6	-19	-5	-29	2	nt	nt	nt	nt
O=C(c1ccncc1)c1ccc(N2CCN(C3CC(=O)N(Cc4cccs4)C3=O)CC2)cc1 (stereo not drawn)	-6	39	1	58*	-4	16	36*	50*	14*	11
CCc1cccc2c(C(=O)COC(=O)c3ccccc3)c[nH]c12	-4	17	-5	-17	-10	8	nt	nt	nt	nt
Cc1ccc(-c2nc3cccnc3s2)cc1NS(=O)(=O)c1ccc2c(c1)OCCO2	nt	19	-25	59*	-15	9	30*	37	7	2
CN(CC(=O)Nc1ccc(Cl)c(C(F)(F)F)c1)C(=O)c1cc(-c2ccncc2)nc2ccccc12	0	21	-5	50*	-33	9	33*	53*	10	10
Cc1ccc(C([O-])=C(C(=S)NCc2ccccc2)[n+]2cccc(CO)c2)cc1[N+](=O)[O-]	2	nt	nt	0	nt	0	nt	nt	nt	nt
CC1(C(=O)Nc2cccc3cccnc23)CCN1Cc1cccc2c1OCO2 (stereo not drawn)	-4	nt	nt	-6	nt	-1	nt	nt	nt	nt
